Assay results from ChEMBL document CHEMBL1122290, “N-(substituted-phenyl)-D-glycopyranosylamines and their O-acetyl derivatives as potential modifiers of the formation of glycosaminoglycans” (1983).

Test system: B16
Assay: In vitro compound's ability to inhibit the replication of cultured B16 melanoma cells
Format: functional
Conditions: Mus musculus, read-out: ID50 (the source's name)
Outline: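 B16/F10 melanoma cells, kept as monolayers at 37 °C in Eagle's MEM with Hanks' salts plus 10% fetal calf serum, were seeded from exponential growth at 1.5 to 3 × 10⁵ cells per 25-cm² flask. Compound (0.1 μM–0.1 mM) was added at seeding. After 72 h, cells were trypsinized and counted electronically. ID50 was read graphically from at least two replicate experiments.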

Row | SMILES | IC50
1 | O=C(O)c1ccc(N[C@@H]2O[C@H](CO)[C@@H](O)[C@H](O)[C@H]2O)cc1 | 100 µM
2 | CC(=O)OCC1O[C@@H](Nc2ccc(C(=O)O)cc2)[C@@H](OC(C)=O)C(OC(C)=O)[C@H]1OC(C)=O (stereo partly drawn) | 49 µM
3 | O=C(O)c1ccc(N[C@@H]2O[C@H](CO)[C@H](O)[C@H](O)[C@H]2O)cc1 | 30 µM
4 | O=C(O)c1ccc(N[C@@H]2O[C@H](CO)[C@@H](O)[C@H](O)[C@@H]2O)cc1 | 39 µM
5 | O=C(O)c1ccc(N[C@@H]2OC[C@@H](O)C(O)[C@@H]2O)cc1 (stereo partly drawn) | 38 µM
6 | O=C(O)c1ccc(N[C@@H]2OC[C@@H](O)C(O)[C@H]2O)cc1 (stereo partly drawn) | 100 µM
7 | CC1O[C@@H](Nc2ccc(C(=O)O)cc2)[C@@H](O)C(O)[C@H]1O (stereo partly drawn) | 37 µM
8 | O=C(O)c1ccc(N[C@@H]2OC(CO)[C@@H](O)C(O)[C@@H]2O)cc1 (stereo partly drawn) | 100 µM

Stronger by IC50, values ahead:

Row | IC50 | SMILES
9 | 25 µM | CC(=O)OC(=O)c1ccc(N[C@@H]2OC[C@@H](OC(C)=O)C(OC(C)=O)[C@@H]2OC(C)=O)cc1 (stereo partly drawn)
10 | 25 µM | CC(=O)OCC1O[C@@H](Nc2ccc(C(=O)OC(C)=O)cc2)[C@H](OC(C)=O)C(OC(C)=O)[C@@H]1OC(C)=O (stereo partly drawn)
11 | 20 µM | CC(=O)OC1[C@@H](OC(C)=O)C(C)O[C@@H](Nc2ccc(C(=O)O)cc2)[C@H]1OC(C)=O (stereo partly drawn)
12 | 18 µM | CC(=O)OCC1O[C@@H](Nc2ccc(C(=O)O)cc2)[C@@H](OC(C)=O)C(OC(C)=O)[C@@H]1OC(C)=O (stereo partly drawn)
13 | 4 µM | CC(=O)OC1[C@@H](OC(C)=O)CO[C@@H](Nc2ccc(C(=O)O)cc2)[C@@H]1OC(C)=O (stereo partly drawn)
